Bioassay records from PubChem BioAssay.
Shown are actives, neighbours in structure and some others; about 9.6% of the full set was active somewhere.
TNAP inh noacc: blocks human TNAP activity with no phosphate acceptor present; P05186; purified TNAP, CDP-star luminescence, 30 min; inhibition, % at 20 µM; actives 0.26% (n = 200,000);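 active = tissue-nonspecific alkaline phosphatase inhibition above about 50% at 20 µM in the single-dose screen, limit read from the data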;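 note: 0% = DMSO negative control and 100% = EDTA positive control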
Target sequence (P05186 whole entry, looked up): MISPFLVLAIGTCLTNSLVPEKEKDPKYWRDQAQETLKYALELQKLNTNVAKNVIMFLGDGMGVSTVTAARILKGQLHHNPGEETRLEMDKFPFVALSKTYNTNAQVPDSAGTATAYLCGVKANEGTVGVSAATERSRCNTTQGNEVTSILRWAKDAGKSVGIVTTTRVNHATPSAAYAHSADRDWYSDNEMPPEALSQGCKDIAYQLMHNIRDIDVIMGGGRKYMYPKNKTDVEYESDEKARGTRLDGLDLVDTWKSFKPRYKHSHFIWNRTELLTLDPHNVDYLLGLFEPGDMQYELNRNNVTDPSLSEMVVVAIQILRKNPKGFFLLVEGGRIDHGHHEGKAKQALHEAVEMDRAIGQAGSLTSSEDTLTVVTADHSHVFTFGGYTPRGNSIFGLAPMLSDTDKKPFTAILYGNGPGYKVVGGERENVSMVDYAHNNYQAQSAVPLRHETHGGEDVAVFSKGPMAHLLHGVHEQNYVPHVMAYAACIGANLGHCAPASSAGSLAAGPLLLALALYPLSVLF
PTEN del growth: suppresses growth of cells with PTEN deletion | HCT116 PTEN-null viability, CellTiter-Glo, 60 h; stronger effect = lower value | viability, % at 10 µM | actives 1.2% (n = 140,000);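 active = viability at or below a set limit, 4 SD under the median of all tested compounds, cut at about 3.7% in these data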;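 note: PTEN knockout HCT116 line with beta catenin targeted HCT116 as companion control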
TNAP act hiacc: activators of human TNAP at high phosphate acceptor concentration; purified TNAP, CDP-star luminescence, 1 M DEA, 30 min; stronger effect = higher value; 0 = EDTA background, 1 = DMSO-only activity; activation factor at 20 µM; 200,000 tested, under 10 active;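 active = activation factor at least 2 at 20 µM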
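system = human TNAP | amount = enzyme diluted 1/800 final | reagent = 100 µM CDP-star substrate | signal = luminescent substrate turnover signal | dosing = one dose, 20 µM | benchmarks = EDTA negative control, DMSO positive control | measure = activation factor | timing = 30 min reaction, room temperature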
TNAP inh hi DEA: inhibitors of human TNAP at high phosphate acceptor concentration | inhibition, % at 20 µM | actives 0.03% (n = 200,000) | purified TNAP, CDP-star luminescence, 1 M DEA | P05186;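 active = over 50% inhibition of tissue-nonspecific alkaline phosphatase at 20 µM in the single-dose screen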;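 note: plate controls were DMSO wells for no effect and EDTA-quenched wells as full inhibition for full effect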
bCat KO growth: beta-catenin-lacking colon tumor cell growth suppression; HCT116 beta-catenin knockout viability, CellTiter-Glo, 60 h; stronger effect = lower value; AID 818; viability, % at 10 µM; actives 1.5% (n = 140,000);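 active = viability at or under a set limit, the compound median less 4 SD, cut at about 6% in these data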;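 note: 0% = Hyamine 1622 control at 20 µM and 100% = untreated cell control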
Lmaj promast: Leishmania major promastigote growth inhibition. AID 1063. inhibition, % at 10 µM. actives 9% (n = 200,000). Leishmania major promastigotes, resazurin fluorescence viability; in the data active = inhibition above about 50%;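 note: promastigotes grown with compound for 44 hours at 28 °C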
L major 1uM: blocks Leishmania major promastigote growth at 1 uM, repeat screen. shares compounds with Lmaj promast. L. major promastigote growth, resazurin fluorescence, 48 h. inhibition, % at 1 µM. actives 13% (n = 1,100);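 active = inhibition above about 50% in both repeat tests, limit read from the data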
The depositor's hits bear a star; / = not tested or not shown.

SMILES	TNAP inh noacc	PTEN del growth	TNAP act hiacc	TNAP inh hi DEA	bCat KO growth	Lmaj promast	others
CCCNC(=O)NC(=O)CSc1nncs1	6	/	1	-4	/	-8
CCN(C(=O)c1ccc(C(C)(C)C)cc1)c1nnc(Cn2nnc3ccccc32)s1	-16	10	1.1	-6	10	54*	L major 1uM=36
c1ccc(Sc2cccc3ccccc23)c(CNC2=NCCN2)c1	-78	19	1.1	-10	10	99*	L major 1uM=-11
O=Cc1ccc(O)c(O)c1	3	81	1	-2	83	-1
Cc1ccc(S(=O)(=O)CCSc2cccc(C(=O)Nc3ccccc3C(=O)O)c2)cc1	-10	89	1	-5	88	32
COc1ccc(C2SCC(=O)N2c2nnc(C34CC5CC(CC(C5)C3)C4)s2)cc1 (stereo not given)	-4	71	1	0	79	98*	L major 1uM=-10
O=C(O)/C=C/c1cccc(OCc2ccccc2)c1	-4	/	1	-3	/	2
Cc1cc(C(=O)Nc2c[nH]c(=O)[nH]c2=O)ccc1[N+](=O)[O-]	-8	/	1	-3	/	-5
CCNC(=O)N1c2ccc(OCC)cc2C(C)=CC1(C)C	8	83	1	0	85	11
O=C(Cn1c(=O)c2c(ncn2Cc2ccccc2)n(Cc2ccccc2)c1=O)N1CCc2ccccc21	-4	87	1.1	-7	98	100*
Cc1cc(/C=C(/C#N)c2nc3ccccc3[nH]2)c(C)n1-c1cccc([N+](=O)[O-])c1	3	49	1	1	34	88*	L major 1uM=17
COC(=O)c1cccc2c1-c1ccccc1/C2=N/O	-5	79	1	-2	85	70*	L major 1uM=-29
O=C(c1ccccc1Br)N1CCC(c2nc3ccccc3s2)CC1	0	/	1	-4	/	3
COc1c(Cl)cnn(-c2ccc(Cl)c(Cl)c2)c1=O	-2	/	1	1	/	1
COc1cccc(/C=N/n2c(SC)nnc2-c2ccccc2)c1OC	3	68	1.1	-6	59	84*	L major 1uM=22
CC(=O)c1ccc(N2CCN(C(=O)C3(S(=O)(=O)c4ccc(Cl)cc4)CC3)CC2)cc1	-9	82	1.1	-6	81	3
CSC(=S)N/N=C/c1ccccc1	-18	/	1.1	-7	/	31
C(=C\c1nnc2c3ccccc3ncn12)/c1ccccc1	1	28	1	-4	27	55*	L major 1uM=-23
COCCN1CCC(CNCc2cn(-c3cc(C)ccc3C)nc2-c2ccccc2)C1 (stereo not given)	-18	/	1.1	-6	/	100*
CC(CCc1ccc(O)cc1)N(C)CCc1ccccc1 (stereo not given)	2	93	1.1	-6	95	94*	L major 1uM=26
Oc1ccc(NC(=S)N=Nc2c(O)[nH]c3ccccc23)cc1	32	/	0.9	14	/	2
COc1ccc(N2COC3c4cccc5cccc(c45)C32)cc1 (stereo not given)	-10	67	1	-1	64	75*	L major 1uM=-3
COc1ccc(NC(=O)Cc2coc3cc(C)ccc23)cc1S(=O)(=O)N1CCOCC1	-9	80	1	-2	80	-6
CCOc1cc(C)c(S(=O)(=O)Nc2ccc(F)cc2)cc1C	-17	48	1	-1	50	58*
CC(C)C(NC(=O)c1ccccc1F)C(=O)Nc1nccs1 (stereo not given)	-12	/	1	-1	/	1
SMILES	TNAP inh noacc	PTEN del growth	TNAP act hiacc	TNAP inh hi DEA	bCat KO growth	Lmaj promast	others
NCC12CC3CC(C1)CC(c1ccc(Cl)cc1)(C3)C2	-35	/	1.1	-5	/	100*	L major 1uM=94*
COc1ccc(C(NC(=O)C2CCCCC2)c2c(O)ccc3ccccc23)cc1 (stereo not given)	7	53	1	-5	64	100*
COc1ccccc1NC(=S)N(Cc1ccco1)Cc1cc2cccc(C)c2[nH]c1=O	-11	73	1.1	-5	90	100*	L major 1uM=18
CCN(CC)c1ccc(NC(=O)c2ccc(Br)o2)c(C)c1	-2	102	0.9	6	89	57*	L major 1uM=6
C/C(CCN1CCc2nc(-c3ccccc3)c(-c3ccccc3)cc2C1)=N\O[C@@H](C)c1cc(-c2c(C)cc(C)cc2C)no1	-5	57	1	2	49	83*	L major 1uM=-12
O=[N+]([O-])c1ccc(O)c2ncccc12	14	4	0.8	17	4.1*	96*	L major 1uM=2
Cc1c(=O)n(OCc2ccccc2F)c2ccccc2[n+]1[O-]	-10	74	1	-2	71	73*	L major 1uM=-19
COc1ccccc1/C=C1\SC(=S)N(Nc2nc(C)cc(C)n2)C1=O	19	97	1	-1	90	-4
COc1cc(Br)cc(/C=N/NC(=O)Cc2ccc(C(F)(F)F)cc2[N+](=O)[O-])c1O	-20	5	1	3	8	73*
CCOc1ccc(CNc2cccc(SC)c2)cc1	-6	/	1	-1	/	6
O=C(Nc1cccc(-c2nnn(CC(=O)N3CCc4ccccc4C3)n2)c1)C1CCC1	-16	85	1	-1	86	99*	L major 1uM=-2
CC(NC(=O)CSc1nc2sc3c(c2c(=O)n1-c1ccccc1)CCCC3)c1ccccc1 (stereo not given)	-118	70	1.2	-17	71	69*	L major 1uM=39
COc1ccc(-c2cnnn2-c2ccc(NC(=O)c3ccco3)cc2)cc1OC	-9	83	1	1	85	6
CC(=O)c1c(C)nc2cc(Cl)ccc2c1N	-8	96	1	-3	110	50*	L major 1uM=20
OC(CC1CC12c1ccccc1-c1ncccc12)(c1ccccc1)c1ccccc1 (stereo not given)	-10	64	1	1	73	69*	L major 1uM=9
O=C(Nc1nc(-c2cccc3ccccc23)cs1)c1ccc2c(c1)S(=O)(=O)c1ccccc1C2=O	6	/	0.9	7	/	-5
CCC(=O)c1ccc(OCC(=O)NCC2(N3CCCCC3)CCCCC2)cc1	-6	/	1	-3	/	18
C/C(=N\NC(=O)c1ccc(=O)[nH]n1)c1cccnc1	-24	99	1	2	96	30
O=[N+]([O-])c1ccccc1C1Nc2cccc3cccc(c23)N1	-2	86	0.9	9	91	97*	L major 1uM=-9
CN1CCCN(C2C3CC4CC(C3)CC2C4)CC1 (stereo not given)	3	99	1	-1	91	52*	L major 1uM=-12
O=[N+]([O-])c1cc([N+](=O)[O-])c2cccnc2c1Oc1ccccc1O	30	58	0.8	16	73	1
CCN(C1CCCCC1)S(=O)(=O)c1ccc(OC)c(C)c1	-9	93	1	-4	91	3
CC(C)C(O)(C#CCN1CCCCC1)c1ccccc1 (stereo not given)	-11	97	1.1	-6	98	93*	L major 1uM=21
O=C(CC1CCCCC1)N1CCC(c2nc(-c3ccc(S(=O)(=O)N4CCCC4)cc3)no2)CC1	-7	27	1	-4	32	66*	L major 1uM=2
